Usually inhibition stands for the drop in the measured response relative to a control, in per cent.

The structures appear in SMILES notation. Calls of active or inactive are those of the source.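 Rule for the calls, unless noted: active = inhibition of the reporter signal at or above 50%; inactive = inhibition below 50%.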

Assay [1] in a line: inhibitors of TNFa-induced NFkB p65 translocation, primary screen, imaging, HUVEC, MLSMR starter and 10KST1 sets (AID 438;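 active = inhibition above 20% together with a positive visual image hit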;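 note: compound added about 3h40 before a 20 min TNFalpha stimulation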;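 for inhibition: signal is the nuclear over cytoplasmic p65 intensity ratio per well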). The following applies: HUVEC TNFa-induced p65 nuclear translocation; cell count: measured here: nuclei count (cytotoxicity indicator), at 2.08 µM; inhibition: at 2 µM, stronger effect = higher value, 0% TNFa-plus-vehicle, 100% no-TNFa wells.
Assay [2] in a line: inhibitors of mutant huntingtin aggregation, primary screen, imaging, exon1htt(103Q)mCFP cells, high-content imaging (AID 483;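 active = visual image review flags a hit and inhibition of aggregation exceeds 20%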;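 note: compound exposure lasted 3 days before fixation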;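 for nuclei count: percent of the per-plate median nuclei count of sample wells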). The following applies: exon1htt(103Q)mCFP cell line, aggregate imaging, at 2 µM; inhibition of aggregation: stronger effect = higher value; nuclei count: measured here: cell count, toxicity.
Assay [3] in a line: inhibitors of E-selectin induction by TNFa, primary screen, imaging, HUVEC, immunofluorescence, MLSMR starter and 10KST1 sets (AID 487;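 active = visually confirmed hit in the image check and inhibition above 20%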;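 for inhibition: signal is fraction of cell area covered by stained E-selectin grains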;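 for nuclei count: 100% = median nuclei count of all wells on the same plate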). To be noted: HUVEC TNFalpha-induced E-selectin immunofluorescence imaging, at 2 µM; inhibition: stronger effect = higher value; nuclei count: measured here: cell number, toxicity.
Assay [4] has as its target Voltage-gated potassium channel subunit beta-2 (Rattus norvegicus) (UniProt P62483). Kind of assay: KvBeta enzyme negative modulators, primary screen, biochemical, NADPH fluorescence (AID 622;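 active = fluorescence slope higher than the sample average by over 3 SD, cut at about -0.22 in these data, passing the limit was not always enough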;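 note: slope of raw intensity against log time taken from 70 to 1610 s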). To be noted: recombinant KvBeta, 4-cyanobenzaldehyde reduction, at 10 µM, stronger effect = higher value.
Assay [5] has the same target. Kind of assay: KvBeta positive modulators, primary screen, biochemical, NADPH fluorescence (AID 623;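 active = NADPH fluorescence slope more negative than the mean of all samples by about 3 SD, 99.7% confidence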;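 note: fluorescence intensity change per second fitted from 20 to 320 s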). The following applies: Recombinant KvBeta, NADPH fluorescence decrease slope, 10 min; at 10 µM; stronger effect = lower value.
The target in assay [6] is Muscarinic acetylcholine receptor M4 (Homo sapiens) (UniProt P08173). Nature of the assay: compounds altering M4/GIRK thallium flux, either direction, primary screen, M4 allosteric agonist project, cell-based, HEK293 M4/GIRK, BTC-AM (AID 625;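 active = fluorescence slope after compound addition differing from the mean of all tested samples at 99.7% confidence, mostly higher but some lower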;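 note: thallium influx through GIRK channels coupled to M4 in HEK293 cells with BTC-AM dye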). The following applies: at 10 µM, actives lie on both sides. In a few lines:
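assay system = HEK293 cells with M4 receptor and GIRK channels | medium = pH 7.3 thallium assay buffer | doses = 10 µM final, single point | timing = cells overnight at 37 °C, BTC-AM loading 1 h, reads 2 min total | signal = BTC-AM fluorescence, 1 Hz kinetic reads | read-out = post-addition slope, 15–24 s, of baseline-normalized fluorescence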

Assay [7] can be described thus: inhibitors of Sendai virus-induced IRF3 signaling, primary screen, TLR/RLR signaling modifier project, cell-based, Sendai virus stimulus, luciferase, 10K MLSCN set (AID 602276;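 active = inhibition at or above 50% at 10 µM; inactive = inhibition below 50%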;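 note: firefly luciferase from ISG56 promoter only with Renilla not read in this screen; 0% = Sendai virus plus DMSO and 100% = medium plus DMSO without virus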). To be noted: HEK293 RL24 IRF3 luciferase reporter, at 10 µM, stronger effect = higher value.
Assay [8] can be described thus: inhibitors of poly I:C-induced TLR3 signaling, primary screen, cell-based, poly I:C stimulus, luciferase, 10K MLSCN set (AID 602277). The following applies: HEK293-TLR3 RL24 IRF3 luciferase reporter, at 10 µM, stronger effect = higher value. A general note: In a reporter assay the amount or activity of a reporter protein is the signal.

Sequence of Voltage-gated potassium channel subunit beta-2 (Rattus norvegicus) (P62483 whole entry, looked up): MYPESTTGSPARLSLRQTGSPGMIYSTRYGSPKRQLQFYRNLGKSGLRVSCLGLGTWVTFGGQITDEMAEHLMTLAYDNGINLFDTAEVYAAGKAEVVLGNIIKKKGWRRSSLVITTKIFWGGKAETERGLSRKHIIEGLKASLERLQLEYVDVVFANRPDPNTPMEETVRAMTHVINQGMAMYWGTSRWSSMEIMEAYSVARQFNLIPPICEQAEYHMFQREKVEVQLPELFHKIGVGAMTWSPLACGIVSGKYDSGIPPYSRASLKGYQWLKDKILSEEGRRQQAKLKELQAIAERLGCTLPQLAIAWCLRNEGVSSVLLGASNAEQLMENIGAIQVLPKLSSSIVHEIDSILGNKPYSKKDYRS
Sequence of Muscarinic acetylcholine receptor M4 (Homo sapiens) (P08173 whole entry, looked up): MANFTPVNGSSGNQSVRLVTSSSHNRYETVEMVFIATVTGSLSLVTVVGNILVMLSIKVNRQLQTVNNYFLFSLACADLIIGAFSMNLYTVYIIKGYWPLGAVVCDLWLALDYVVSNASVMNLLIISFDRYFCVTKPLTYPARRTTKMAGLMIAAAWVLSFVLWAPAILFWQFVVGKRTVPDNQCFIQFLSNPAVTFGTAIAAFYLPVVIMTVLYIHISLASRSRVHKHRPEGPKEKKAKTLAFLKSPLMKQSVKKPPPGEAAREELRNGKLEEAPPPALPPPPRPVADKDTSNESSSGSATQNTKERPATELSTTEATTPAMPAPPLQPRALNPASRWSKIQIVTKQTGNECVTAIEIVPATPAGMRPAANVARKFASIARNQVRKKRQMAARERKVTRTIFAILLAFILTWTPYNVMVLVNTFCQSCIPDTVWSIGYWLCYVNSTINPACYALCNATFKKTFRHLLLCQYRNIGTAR

As for `CCC(C)N=C1SCC(C)(/C=N/O)S1` (centres undefined), the cell count in assay [1] came out at 367. The inhibition is -7.2% (inactive) in assay [1], -31.5% (inactive) in assay [3], 9.86% (inactive) in assay [7] and 2.1% (inactive) in assay [8]. Also, in assay [2], the inhibition of aggregation is 16.5% (inactive). The nuclei count amounted to 80.1% in assay [2] and 122% in assay [3]. Further, the fluorescence slope was -0.55 (inactive) in assay [4] and 0.00292 (inactive) in assay [6]. Also, the NADPH fluorescence slope in assay [5] was -6.5e-05 (inactive).

Regarding `Cc1nc(/N=C\N(C)C)sc1C(=O)Nc1ccccc1`, in assay [1], the cell count came out at 602. Besides, the inhibition was 1.5% (inactive) in assay [1], -27.8% (inactive) in assay [3], -2.68% (inactive) in assay [7] and -18.9% (inactive) in assay [8]. Besides, the inhibition of aggregation in assay [2] is -11.8% (inactive). Further, the nuclei count was 113% in assay [2] and 97.5% in assay [3]. Moreover, the fluorescence slope was -0.306 (inactive) in assay [4] and 0.00595 (inactive) in assay [6]. Further, in assay [5], the NADPH fluorescence slope was -2e-05 (inactive).

For `Oc1ccc2[nH]cnc2c1CN1CCCCC1`, in assay [1], the cell count came to 405. The inhibition in assay [1] was 2.2% (inactive); in assay [3], 8% (inactive); in assay [7], 15.4% (inactive); in assay [8], 25.1% (inactive). In addition, the inhibition of aggregation in assay [2] was 5.5% (inactive). Moreover, the values for the nuclei count in assay [2] and in assay [3] were 88.7% and 95.1%, respectively. Further, the fluorescence slope in assay [4] was -0.569 (inactive); in assay [6] it was 0.00526 (inactive). Further, the NADPH fluorescence slope in assay [5] was -0.000119 (inactive).

Consider `N#C/C(C(=O)c1ccccc1)=C1/CCCN1`, for which the cell count in assay [1] is 328. For the same molecule, the inhibition was 0.4% (inactive) in assay [1], -66.4% (inactive) in assay [3], 4.87% (inactive) in assay [7] and -17.4% (inactive) in assay [8]. Further, the inhibition of aggregation in assay [2] is -10.6% (inactive). In addition, the figures for the nuclei count in assay [2] and in assay [3] were 109% and 134%, respectively. For the same molecule, the fluorescence slope in assay [4] is -0.567 (inactive); in assay [6], 0.00513 (inactive). Besides, the NADPH fluorescence slope in assay [5] is -5.4e-05 (inactive).

As for `CCC1C(=O)n2nc(-c3ccccc3)cc2N=C1C` (centres undefined), the cell count in assay [1] was determined as 330. Also, the inhibition in assay [1] is 0% (inactive); in assay [3], -4.1% (inactive); in assay [7] it was -22% (inactive); in assay [8] it was -37% (inactive). In addition, the inhibition of aggregation in assay [2] is -7.3% (inactive). Also, the nuclei count was determined as 102% in assay [2] and 114% in assay [3]. For the same molecule, the fluorescence slope was -0.506 (inactive) in assay [4] and 0.006 (inactive) in assay [6]. Also, the NADPH fluorescence slope in assay [5] was -4.6e-05 (inactive).

For the molecule `COc1cccc(NC(=O)CSc2nnc(-c3cccs3)n2C)c1`, the cell count in assay [1] was found to be 576. Also, the inhibition in assay [1] is -8.5% (inactive); in assay [3], -65.4% (inactive); in assay [7] it was 8.77% (inactive); in assay [8] it was 6.56% (inactive). In addition, the inhibition of aggregation in assay [2] is 19.8% (inactive). Also, the values for the nuclei count in assay [2] and in assay [3] were 65.7% and 95.9%, respectively. Also, the fluorescence slope in assay [4] is -0.278 (inactive); in assay [6] it was 0.00909 (inactive). Also, in assay [5], the NADPH fluorescence slope is -5e-05 (inactive).

On to `O=C(CSc1nnc(-c2ccccc2Cl)n1Cc1ccco1)Nc1ccc2c(c1)OCCO2`, for which, in assay [1], the cell count was determined as 309. The inhibition in assay [1] is 0.8% (inactive); in assay [3] it was -75.1% (inactive); in assay [7], 8.89% (inactive); in assay [8] it was 18.1% (inactive). In addition, in assay [2], the inhibition of aggregation was 3.4% (inactive). Besides, the nuclei count in assay [2] came out at 88.5%; in assay [3], 107%. Also, the results for the fluorescence slope in assay [4] and in assay [6] were -0.391 (inactive) and 0.00631 (inactive), respectively. In addition, the NADPH fluorescence slope in assay [5] was -9.8e-05 (inactive).

For the molecule `Cc1nc2ccccn2c1P(=O)(N1CCCCC1)N1CCCCC1`, the cell count in assay [1] was 666. The inhibition in assay [1] was -11.7% (inactive); in assay [3], -64.2% (inactive); in assay [7] it was 20.1% (inactive); in assay [8] it was 20.6% (inactive). In assay [2], the inhibition of aggregation was -0.1% (inactive). Also, the nuclei count in assay [2] worked out at 77%; in assay [3], 108%. Besides, the fluorescence slope is -0.526 (inactive) in assay [4] and 0.00464 (inactive) in assay [6]. Also, in assay [5], the NADPH fluorescence slope is -1.7e-06 (inactive).

Turning to `CC(C)(C)n1ncc2c(=O)n(CC(=O)c3ccccc3)cnc21`, the cell count in assay [1] worked out at 473. Further, the inhibition in assay [1] is -1% (inactive); in assay [3], 22.9% (inactive); in assay [7], -21.3% (inactive); in assay [8] it was -59.6% (inactive). Moreover, the inhibition of aggregation in assay [2] was -4.1% (inactive). Besides, the nuclei count in assay [2] turned out to be 126%; in assay [3], 105%. Moreover, the figures for the fluorescence slope in assay [4] and in assay [6] were -0.534 (inactive) and 0.00534 (inactive), respectively. Also, the NADPH fluorescence slope in assay [5] is -2.2e-05 (inactive).

For `COc1ccc(-c2cc(C(=O)Nc3ccc(C)cc3)no2)cc1`, in assay [1], the cell count was 320. Moreover, the inhibition was -6.5% (inactive) in assay [1], -9.7% (inactive) in assay [3], -20.2% (inactive) in assay [7] and -32.3% (inactive) in assay [8]. The inhibition of aggregation in assay [2] is -11.2% (inactive). For the same molecule, the nuclei count in assay [2] came to 108%; in assay [3], 103%. Moreover, the results for the fluorescence slope in assay [4] and in assay [6] were -0.323 (inactive) and 0.00844 (inactive), respectively. Also, in assay [5], the NADPH fluorescence slope was -8.4e-07 (inactive).

With `C/C(Cl)=C\Cn1c(Nc2ccc(C)cc2)nc2c1c(=O)n(C)c(=O)n2C`, in assay [1], the cell count was determined as 533. The inhibition in assay [1] was -1.1% (inactive); in assay [3], -73.9% (inactive); in assay [7], 16.1% (inactive); in assay [8] it was 17.5% (inactive). Also, the inhibition of aggregation in assay [2] is 24.5% (inactive). Moreover, the nuclei count in assay [2] was 78.9%; in assay [3], 117%. For the same molecule, the fluorescence slope in assay [4] is -0.572 (inactive); in assay [6], 0.00543 (inactive). Further, in assay [5], the NADPH fluorescence slope was -4.2e-05 (inactive).

`CN=C(C)C1=C(O)C(C(=O)OC)C(C)(C)CC1=O` (centres undefined): the cell count in assay [1] worked out at 506. In addition, the inhibition is 5% (inactive) in assay [1], -187% (inactive) in assay [3], 16.6% (inactive) in assay [7] and 16.6% (inactive) in assay [8]. For the same molecule, the inhibition of aggregation in assay [2] is -7.4% (inactive). Moreover, the nuclei count was 108% in assay [2] and 122% in assay [3]. Besides, the fluorescence slope in assay [4] is -0.54 (inactive); in assay [6], 0.00531 (inactive). In addition, in assay [5], the NADPH fluorescence slope was -0.00011 (inactive).

Consider `CC(=O)c1ccc(Oc2cc(C)nc(-n3nc(C)cc3C)n2)cc1`, for which the cell count in assay [1] turned out to be 468. The inhibition is -15.6% (inactive) in assay [1], -17.9% (inactive) in assay [3], -4.86% (inactive) in assay [7] and 78.2% (active) in assay [8]. Besides, the inhibition of aggregation in assay [2] is -50.7% (inactive). Moreover, the nuclei count in assay [2] was 1.1%; in assay [3], 102%. Further, the fluorescence slope was -0.547 (inactive) in assay [4] and 0.00511 (inactive) in assay [6]. In addition, the NADPH fluorescence slope in assay [5] was 1.9e-05 (inactive).

In the case of `CCc1ccccc1NC(=O)CSc1nc2n[nH]c(C)c2c(=N)n1-c1ccc(OC)cc1`, the cell count in assay [1] is 453. Also, the inhibition in assay [1] is 17.4% (inactive); in assay [3], 41.3% (inactive); in assay [7], 15.1% (inactive); in assay [8] it was 20.3% (inactive). The inhibition of aggregation in assay [2] was -1.3% (inactive). Further, the nuclei count was determined as 104% in assay [2] and 103% in assay [3]. Moreover, the figures for the fluorescence slope in assay [4] and in assay [6] were -0.47 (inactive) and 0.00766 (inactive), respectively. Further, the NADPH fluorescence slope in assay [5] was -4.8e-05 (inactive).
